Reference: ChEMBL document CHEMBL1122852, “Imidazo[1,5-d][1,2,4]triazines as potential antiasthma agents” (J Med Chem, 1985)

organism: Homo sapiens; assay: Inhibitory activity against histamine release from antigen-challenged, sensitized human basophils; type: functional; conditions: not given
Summary of the method: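 Histamine release was induced by antigen challenge of sensitized human basophils in vitro. Compounds were first screened at a single concentration. Those reducing release by more than 50% went on to concentration-response testing to estimate IC50. Values are given with standard error and number of experiments.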

Row | SMILES | IC50 [µM]
1 | C=CCn1nc(C)c2c(C)nc(CCC)n2c1=O | > 48

same assay, conditions: Homo sapiens

Row | SMILES | IC50 [µM]
2 | Cc1nc(C(C)C)n2c(O)nnc(-c3ccccc3)c12 | > 48
3 | C=CCn1ncc2cncn2c1=O | > 48
4 | CC(C)c1ncn2c(S)nncc12 | > 48
5 | C=CCn1ncc2c(C)nc(CC)n2c1=O | > 48
6 | COCc1nc(Br)c2c(Br)nnc(O)n12 | > 48
7 | CCCc1nnc(S)n2c(CCC)nc(C)c12 | > 48
8 | CCCc1ncn2c(SC)nncc12 | > 48
9 | CSc1nncc2c(C)nc(C(C)C)n12 | > 48
10 | CSc1nncc2c(C(C)C)ncn12 | > 48
11 | Oc1nncc2cnc(-c3ccccc3)n12 | > 48
12 | CCCc1nc(C)c2cnn(CC)c(=O)n12 | > 48
13 | CCc1nc(C)c2c(-c3ccccc3)nnc(O)n12 | > 48
14 | CCCc1ncc2c(C)nnc(S)n12 | > 48
15 | C=CCn1ncc2c(C)nc(C(C)C)n2c1=O | > 48
16 | C=CCSc1nncc2c(C)nc(-c3ccccc3)n12 | > 48
17 | Cc1nc(C)n2c(S)nncc12 | > 48
18 | Cc1nc(C(C)C)n2c(S)nncc12 | > 48
19 | CCCc1ncc2cnnc(SC)n12 | > 48
20 | CCCc1nc(C)c2cnnc(SC)n12 | > 48
21 | CSc1nncc2c(C)ncn12 | > 48
22 | Cc1ncn2c(Nc3cccs3)nncc12 | > 48
23 | C=CCn1ncc2cnc(Cc3ccccc3)n2c1=O | > 48
24 | CCCc1nc(C)c2c(C(C)C)nnc(O)n12 | > 48

Row | SMILES | IC50 [µM]
25 | C=CCn1ncc2c(C)nc(C(C)(C)C)n2c1=O | > 48
26 | CCCc1nc(C)c2cnn(C)c(=O)n12 | 20
27 | CC(C)c1ncn2c(O)nncc12 | > 48
28 | C=CCn1ncc2c(CCC)ncn2c1=O | > 48
29 | CSc1nnc(C)c2c(C)nc(C)n12 | > 48
30 | C=CCSc1nncc2c(CC)ncn12 | > 48
31 | CCCc1nnc(O)n2c(C)ncc12 | > 48
32 | Oc1nnc(-c2ccccc2)c2cncn12 | 19
33 | CCc1nc(C)c2c(-c3ccccc3)nnc(SC)n12 | > 48
34 | CCCc1nc(C)c2c(C)nnc(S)n12 | 45
35 | Cc1nc(C(C)C)n2c(O)nncc12 | > 48
36 | CSc1nnc(-c2ccccc2)c2cncn12 | > 48
37 | C=CCSc1nncc2cnc(C)n12 | 61
38 | CCCc1nc(C)n2c(O)nncc12 | > 48
39 | CCOC(=O)C(C)Sc1nncc2cncn12 (centres undefined) | > 48
40 | CC(C)(C)c1ncc2cnnc(O)n12 | > 48
41 | C=CCn1nc(Br)c2c(Br)nc(CCC)n2c1=O | > 48
42 | CCc1ncn2c(O)nncc12 | > 48
43 | O=C(CSc1nncc2cncn12)c1ccccc1 | > 48
44 | CCc1ncn2c(S)nncc12 | > 48
45 | CCOC(=O)CSc1nncc2c(C)nc(C)n12 | > 48
46 | Cc1nc(C)n2c(O)nncc12 | > 48
47 | Cc1nc(C(C)(C)C)n2c(O)nncc12 | 31

Row | SMILES | IC50 [µM]
48 | CCc1nnc(O)n2c(C)nc(C)c12 | > 48
49 | CCCc1nnc(O)n2c(C)nc(C)c12 | > 48
50 | CN1CCN(c2nncc3cncn23)CC1 | > 48
51 | CCCc1nc(C)c2c(C)nn(CC(O)CO)c(=O)n12 (centres undefined) | > 48
52 | CCOC(=O)CSc1nncc2c(C)ncn12 | > 48
53 | CCCc1ncc2c(C)nnc(SC)n12 | > 48
54 | c1ccc(C(c2ccccc2)N2CCN(c3nncc4cncn34)CC2)cc1 | > 48
55 | C=CCn1ncc2c(C)nc(Cc3ccccc3)n2c1=O | > 48
56 | COCc1ncc2cnnc(SC)n12 | > 48
57 | COCc1nc(C)c2c(C)nnc(O)n12 | > 48
58 | Cn1ncc2cnc(Cc3ccccc3)n2c1=O | > 48
59 | CCc1nnc(O)n2c(CC)nc(C)c12 | 24
60 | C=CCn1ncc2c(C)nc(CCC)n2c1=O | 40
61 | Cc1nnc(S)n2c(C)nc(C)c12 | > 48
62 | CCn1ncc2c(C)nc(C(C)C)n2c1=O | > 48
63 | CCc1nc(C)c2cnnc(SC)n12 | > 48
64 | CCc1nnc(S)n2c(C(C)CC)nc(C)c12 (centres undefined) | > 48
65 | CCCc1nc(C)c2c(C)nn(CCC)c(=O)n12 | > 48
66 | CCCc1nc(C)c2cnn(CC3CC3)c(=O)n12 | > 48
67 | C=CCn1ncc2c(CC)ncn2c1=O | > 48
68 | CCCc1nc(C)c2c(-c3ccccc3)nnc(O)n12 | > 48
69 | CCCc1nc(C)c2n1C(SC)=NNC2c1ccccc1 (centres undefined) | > 48
70 | CNc1nncc2c(C)ncn12 | > 48

Row | SMILES | IC50 [µM]
71 | Cc1ncn2c(N(C)C)nncc12 | > 48
72 | Cc1nc(-c2ccccc2)n2c(O)nncc12 | > 48
73 | Cc1nc(CC(C)(C)C)n2c(O)nncc12 | > 48
74 | Cc1nc(C)n2c(=O)n(C)ncc12 | > 48
75 | CCCc1nc(C)c2c(C)nn(Cc3ccccc3)c(=O)n12 | > 48
76 | Oc1nncc2c(Br)nc(Cc3ccccc3)n12 | > 48
77 | CCCc1nc(C)c2cnnc(NCCN(C)C)n12 | > 48
78 | CCCc1ncn2c(Nc3cc[nH]n3)nncc12 | > 48
79 | O/C(=C/c1nncc2cncn12)c1ccccc1 | 38
80 | Oc1nncc2cncn12 | > 48
81 | c1ncn2c(NC34CC5CC(CC(C5)C3)C4)nncc12 | > 48
82 | C=CCSc1nncc2cnc(-c3ccccc3)n12 | > 48
83 | C=CCn1ncc2cnc(COC)n2c1=O | > 48
84 | CCn1ncc2cncn2c1=S | > 48
85 | CCc1nnc(O)n2c(C(C)CC)nc(C)c12 (centres undefined) | 45
86 | C=C=Cn1nc(C)c2c(C)nc(CCC)n2c1=O | > 48
87 | CCCCCCCCCCCCCCCCCc1ncc2cnnc(S)n12 | > 48
88 | CCOC(=O)Cn1ncc2cnc(COC)n2c1=O | > 48
89 | C(=C\CSc1nncc2cncn12)/CSc1nncc2cncn12 | > 48
90 | CCCc1nc(C)c2c(C)nn(C)c(=O)n12 | > 48
91 | CCCc1nc(C)c2c(C)nn(CC(=O)O)c(=O)n12 | > 48
92 | C=CCn1nc(CCC)c2c(C)nc(CCC)n2c1=O | 29
93 | CCCc1nc(C)c2cnnc(O)n12 | 56.8

Row | SMILES | IC50 [µM]
94 | CCCc1nc(C)c2c(C)nn(CC)c(=O)n12 | > 48
95 | CCCc1nc(C)c2cnn(CC(=O)OCC)c(=O)n12 | > 48
96 | C=CCn1ncc2c(C)nc(C)n2c1=O | 73
97 | C=CCn1ncc2c(Br)nc(CCC)n2c1=O | > 48
98 | Oc1nncc2cnc(Cc3ccccc3)n12 | > 48
99 | CCCc1ncn2c(O)nncc12 | > 48
100 | CC(C)(C)c1nc(Br)c2cnnc(O)n12 | 19
101 | Oc1nnc(Br)c2c(Br)nc(Br)n12 | 27
102 | COCc1ncc2cnnc(S)n12 | > 48
103 | CC(=O)N(C1=NNCC1)c1nncc2c(C)ncn12 | > 48
104 | C=CCn1ncc2c(C)nc(CCC)n2c1=S | > 48
105 | CCc1nc(C)c2cnnc(S)n12 | > 48
106 | CCc1nc(C)c2cnn(CC)c(=O)n12 | 75.6
107 | COCc1nc(C)c2cnnc(S)n12 | > 48
108 | CCCc1nc(C)c2c(-c3ccccc3)nnc(SC)n12 | > 48
109 | c1ccc(-c2cn[nH]c2Nc2nncc3cncn23)cc1 | 10
110 | CCCc1nc(Br)c2cnnc(O)n12 | > 48
111 | CCCc1nc(C)c2c(-c3ccccc3)nnc(Nc3cc[nH]n3)n12 | > 48
112 | CCCc1nn(C)c(=O)n2c(CCC)nc(C)c12 | 18
113 | C=CCn1ncc2c(C)ncn2c1=O | > 48
114 | CCOC(=O)CSc1nncc2cnc(C)n12 | 52
115 | CCCc1nc(C)c2cnn(C/C=C/C(=O)OCC)c(=O)n12 | > 48
116 | C=CCn1ncc2cnc(C)n2c1=O | > 48

Row | SMILES | IC50 [µM]
117 | Cc1nc(-c2ccccc2)n2c(S)nncc12 | > 48
118 | CN(C)CCNc1nncc2cncn12 | > 48
119 | COCc1ncc2n1C(NCCN(C)C)NN=C2NCCN(C)C (centres undefined) | > 48
120 | COCc1ncc2cnnc(NCCN(C)C)n12 | > 48
121 | c1coc(CNc2nncc3cncn23)c1 | > 48
122 | Cc1nnc(S)n2cncc12 | > 48
123 | CCCc1nc(C)c2c(C)nn(CC(=O)c3ccccc3)c(=O)n12 | > 48
124 | Sc1nncc2cncn12 | > 48
125 | CCCc1nc(C)c2c(CC)nnc(S)n12 | > 48
126 | c1ccc(CNc2nncc3cncn23)cc1 | > 48
127 | CCO/C(O)=C\c1nncc2cncn12 | > 48
128 | CCc1nc(C)c2cnnc(O)n12 | > 48
129 | COc1ccc(-c2ncc3cnnc(O)n23)cc1 | > 48
130 | CSc1nncc2cnc(C)n12 | > 48
131 | Sc1nncc2cnc(-c3cccc(Cl)c3)n12 | > 48
132 | c1nc(Nc2nncc3cncn23)n[nH]1 | 46
133 | CCOC(=O)/C=C/CSc1nncc2cncn12 | > 48
134 | CC(C)CCSc1nncc2cncn12 | 9
135 | CCOC(=O)/C(=C(\O)OCC)c1nncc2cncn12 | > 48
136 | Cc1ncc2cnnc(O)n12 | > 48
137 | C=CCSc1nncc2cnc(CCC)n12 | > 48
138 | CSc1nncc2c(C)nc(C)n12 | > 48
139 | CCCc1ncc2c(C)nnc(O)n12 | > 48

Row | SMILES | IC50 [µM]
140 | C=CCSc1nncc2c(C)nc(C)n12 | 59
141 | CCCCc1nnc(O)n2c(CCC)nc(C)c12 | > 48
142 | CCc1nnc(O)n2c(C(C)(C)C)nc(C)c12 | 26
143 | CCOC(=O)Cn1ncc2c(C)ncn2c1=O | > 48
144 | CCOC(=O)CSc1nncc2cncn12 | > 48
145 | CCCc1nnc(SC)n2c(CCC)nc(C)c12 | > 48
146 | C=CCn1ncc2cnc(C)n2c1=S | > 48
147 | c1ncn2c1C(NC1CCCC1)NN=C2NC1CCCC1 (centres undefined) | > 48
148 | CCCc1ncn2c(S)nncc12 | > 48
149 | CNc1nncc2cncn12 | > 48
150 | C=CCn1ncc2cnc(-c3ccc(OC)cc3)n2c1=O | > 48
151 | C=CCn1nc(C)c2c(C)nc(CCC)n2c1=O | 69
152 | COCc1ncc2cnnc(O)n12 | > 48
153 | Cc1ncn2c(Nc3cccnc3)nncc12 | > 48
154 | CCCc1nc(C)c2cnn(CC(O)CO)c(=O)n12 (centres undefined) | > 48
155 | C=CCSc1nncc2cnc(COC)n12 | 79
156 | C=CCn1ncc2c(Br)nc(Cc3ccccc3)n2c1=O | > 48
157 | Cc1ncn2c(O)nncc12 | > 48
158 | C=CCn1ncc2c(CC)ncn2c1=S | > 48
159 | CCCc1nc(C)c2c(CC)nnc(SC)n12 | > 48
